In the library only some 3.2% were active in any assay of this set; here they are far more common.
rCAG binder: molecules binding r(CAG) RNA repeats; inhibition, % at 3 µM; 370,000 compounds, 1.3% hits; r(CAG) RNA repeat, TO-PRO-1 dye displacement fluorescence;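 active = inhibition above the plate cutoff, the mean of all test compounds on that plate plus 3 SD, cut at about 35% in these data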;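 note: 0% = DMSO alone and 100% = 100 µM mitoxantrone as full dye displacement; higher means more dye released from RNA so lower well fluorescence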
DAGLB inh: diacylglycerol lipase beta (human) inhibition | Q8NCG7 | HEK293T DAGLB membrane lysate, EnzChek fluorogenic substrate | inhibition, % at 5.17 µM | 340,000 compounds, 0.059% hits; in the data active = inhibition above about 34%;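 note: 0% = enzyme with vehicle and 100% = wells lacking enzyme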
mABHD4 FP: ABHD4 (mouse) inhibition, primary FP screen | Q8VD66 | 370,000 compounds, 0.54% hits | AID 720543 | inhibition, % at 8.92 µM | purified mABHD4, FP-Rh probe fluorescence polarization;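 active = inhibition exceeding the mean over every tested compound plus 3 SD, cut at about 30% in these data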;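 note: 0% = plate median of compound wells and 100% = S159A mutant with DMSO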
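Test system: mABHD4 protein; Read-out basis: % inhibition; Incubation: 45 min + 60 min at 25 °C; Repeats: single replicate; Technique: fluorescence polarization with parallel and perpendicular emission, 525/598 nm; Compound: 8.92 µM, single dose; Benchmarks: full inhibition S159A mutant plus DMSO, zero as sample-well median.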
LEDGF integ inh: blocks HIV-1 LEDGF/p75-dependent DNA integration | TR-FRET IN-LEDGF/p75 DNA integration, Eu/Cy5 | inhibition, % at 3.7 µM | 370,000 compounds, 0.64% hits | AID 743269;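 active = inhibition above the screen-wide mean plus 3 SD, cut at about 13% in these data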;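 note: signal is the Cy5 over europium emission ratio at 671 and 618 nm; 0% = plate median of compound wells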
HTRA1 inhibitor: blocks human HTRA1 serine peptidase; recombinant HTRA1, FP-rhodamine activity-based probe, fluorescence polarization; inhibition, % at 5.96 µM; 340,000 compounds, 0.5% hits; AID 504803; in the data active = inhibition above about 36%;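 note: 0% = enzyme with DMSO and 100% = wells lacking enzyme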
Target sequence (Q92743 whole entry, looked up): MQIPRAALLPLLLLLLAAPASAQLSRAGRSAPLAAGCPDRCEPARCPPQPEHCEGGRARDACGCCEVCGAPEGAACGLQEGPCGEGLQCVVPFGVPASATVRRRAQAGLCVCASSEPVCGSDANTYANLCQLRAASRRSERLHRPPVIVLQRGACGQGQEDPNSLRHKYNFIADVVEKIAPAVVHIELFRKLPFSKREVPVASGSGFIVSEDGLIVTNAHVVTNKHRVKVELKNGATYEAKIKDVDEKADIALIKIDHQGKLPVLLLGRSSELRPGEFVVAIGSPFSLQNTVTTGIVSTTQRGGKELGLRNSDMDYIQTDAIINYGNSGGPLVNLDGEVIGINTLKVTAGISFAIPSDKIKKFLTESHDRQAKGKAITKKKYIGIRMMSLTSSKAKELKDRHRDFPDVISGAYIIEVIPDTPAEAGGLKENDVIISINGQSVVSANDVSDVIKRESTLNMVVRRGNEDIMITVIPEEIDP
PRMT1 FP inh: inhibitors of human PRMT1 | Q99873 | 370,000 compounds, 1.3% hits | AID 652257 | recombinant PRMT1, activity-based probe fluorescence polarization | inhibition, % at 2.79 µM;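 active = inhibition above about 21% made by adding two undisclosed values, limit read from the data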
IN multimer act: activates HIV-1 integrase multimerization in LEDGF counter-screen | AID 1053131 | shares compounds with LEDGF integ inh | TR-FRET HIV-1 integrase multimerization, biochemical | 2,000 compounds, 17% hits | activation, % at 7.7 µM; in the data active = activation above about 8.9%
TR-FRET interf: counter-screen for LEDGF/p75 integration inhibitors: TR-FRET optical interference | inhibition, % at 7.7 µM | shares compounds with LEDGF integ inh | TR-FRET optical interference counterscreen, HIV-1 IN multimerization | 2,000 tested, under 10 active;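 active = inhibition above the mean over all tested compounds plus 3 SD, which no compound reached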;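 note: 0% = integrase with antibodies and DMSO and 100% = antibodies without integrase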
IN-LEDGF confirm: confirmation of HIV-1 LEDGF/p75-dependent integration inhibitors; shares compounds with LEDGF integ inh; TR-FRET LEDGF/p75-dependent HIV-1 integration, biochemical; inhibition, % at 3.7 µM; 2,000 compounds, 36% hits; AID 1053136; in the data active = inhibition above about 14%
* marks the source's active call; other numbers are inactive results; nt = not tested or not shown.

SMILES	rCAG binder	DAGLB inh	mABHD4 FP	LEDGF integ inh	HTRA1 inhibitor	PRMT1 FP inh	IN multimer act	TR-FRET interf	IN-LEDGF confirm
O=C(CN1C(=O)CC(c2ccco2)Sc2ccccc21)NCc1ccc2c(c1)OCO2 (configuration not stated)	nt	-1	nt	nt	3	nt	nt	nt	nt
Cc1ccc(NC(=O)CNCC2CCCCC2)cc1S(=O)(=O)N(C)C	-5	-1	8	32*	-5	0	0	1	-15
CC12CCC(C(=O)NCCCn3ccnc3)(OC1=O)C2(C)C (configuration not stated)	-4	-2	1	1	2	0	nt	nt	nt
O=C(O)c1cccc(N2C(=O)c3cccc4c(Cl)ccc(c34)C2=O)c1	-1	4	-1	5	-1	1	nt	nt	nt
Cc1cc(=O)n2[nH]c(-c3ccsc3-n3c(C)ccc3C)cc2n1	26	4	13	28*	30	15	25*	-127	50*
CNC(=O)CSc1nnc(-c2cccs2)o1	-1	-2	10	1	5	3	nt	nt	nt
CN1CCN(C(=O)C2=C[C@@H](c3ccccc3)C[C@@H](OCc3ccc(CO)cc3)O2)CC1	-7	2	0	3	-9	-1	nt	nt	nt
O=c1c(OC2OC(CO)C(O)C(O)C2OC2OC(CO)C(O)C(O)C2O)c(-c2ccc(O)cc2)oc2cc(O)cc(O)c12 (configuration not stated)	9	-1	1	19*	1	-1	48*	-170	48*
O=C(NCCc1ccccc1)C(=O)NCC1CCCO1 (configuration not stated)	-2	-1	-10	84*	5	1	-1	5	-6
CC1Cc2ccccc2N1C(=O)CSCC(=O)O (configuration not stated)	2	-1	6	16*	15	-1	1	-4	-3
CC(C)(O)CNC(=O)C(Cc1ccccc1)N1C(=O)c2ccccc2C1=O (configuration not stated)	-4	4	-4	77*	4	-2	0	0	-6
C#CCNC(=O)C[C@@H]1C[C@@]2(C(=O)OCC)CCCC=C2N(Cc2ccccc2)C1=O	4	nt	-2	19*	nt	-4	-2	12	-1
C#CCNC(=O)C1=C[C@H](c2ccc(C(F)(F)F)cc2)C[C@H](OCc2ccc(CO)cc2)O1	-3	-4	-10	-5	-49	2	nt	nt	nt
Cc1[nH]c(=O)[nH]c1C(=O)CCCCC(=O)OCC(=O)Nc1ccccn1	-1	-1	4	82*	26	1	0	-2	81*
O=c1[nH]c2ccccc2c2nc3ccccn3c12	2	-1	3	1	7	-3	nt	nt	nt
CCOc1ccc(NC(=O)CN(C)C(=O)c2cc3c(s2)CCC3)cc1OCC	30	-1	3	16*	7	5	14*	-69	18*
Cc1nonc1CC(=O)NC1CCCc2c1cnn2-c1ccc(F)cc1F (configuration not stated)	0	-2	2	3	6	-2	nt	nt	nt
CC(O)CC(=O)OC[C@]12CC[C@H]3[C@@](C)(CC[C@H]4C(C)(C)CCC[C@]34C)[C@@H]1CC(C1=CC(=O)OC1O)O2 (some centres not stated)	13	nt	-9	23*	nt	12	0	2	41*
O=C(c1cn(-c2ccccc2)nc1-c1ccncc1)n1nnc2ccccc21	-3	0	-1	16*	1	-2	1	-7	0
O=C(O)Cn1cc(C(=S)N2CCOCC2)c2ccccc21	1	-2	-4	5	3	17	nt	nt	nt
O=C(O)C(C(=O)/C=C/c1ccco1)=C1SCCS1	16	0	7	18*	5	19	1	-5	33*
COC(=O)c1ccc2c(=O)n(NC(=O)C(c3ccccc3)c3ccccc3)c(=S)[nH]c2c1	3	4	1	0	5	-3	nt	nt	nt
CS(=O)(=O)N1CCN(c2ccc(NC(=O)CSc3ccc(Cl)cc3)cc2)CC1	1	3	2	63*	-2	0	-2	8	-1
Cc1cc(=O)oc2cc3c(cc12)OCCO3	-1	1	4	29*	4	-1	-4	13	0
Cc1cccc(C)c1NC(=O)CCCCCC1NC(=O)NC1C (configuration not stated)	-1	1	-4	20*	-1	1	-2	9	10
SMILES	rCAG binder	DAGLB inh	mABHD4 FP	LEDGF integ inh	HTRA1 inhibitor	PRMT1 FP inh	IN multimer act	TR-FRET interf	IN-LEDGF confirm
COc1ccc2c(c1)C(c1ccc(C)o1)=NNC(c1cccnc1)=N2	14	1	11	19*	11	-4	1	-4	-4
CC(C)Cn1c(N)c(C(=O)COC(=O)c2cc(-c3ccccc3)nc3ccccc23)c(=O)n(C)c1=O	2	-2	0	1	11	-2	nt	nt	nt
COc1ccc(N(CC(=O)Nc2cccc(N(C)S(C)(=O)=O)c2)S(=O)(=O)c2ccccc2)cc1Cl	15	-1	-17	44*	-22	4	2	-8	-3
Cn1c(=O)c2[nH]c(Nc3ccccc3)nc2n(C)c1=O	32	-1	1	0	6	0	nt	nt	nt
CC(C)c1ccccc1NC(=O)CN1C(=O)c2ccccc2C1=O	-4	-2	-4	73*	4	3	-2	9	2
COC(=O)CN1C(=O)COc2ccc(S(=O)(=O)N3CCCCCC3)cc21	-2	-1	5	-2	1	4	nt	nt	nt
CCCNC1=C(N(C(C)=O)c2cccc(F)c2)C(=O)c2ccccc2C1=O	-6	6	7	17*	16	-4	-3	9	14*
O=[N+]([O-])c1cccc(I)c1	1	nt	4	65*	nt	1	-2	12	-2
Cc1ccc(NCCN(C)C)c2c(=O)c3cc(O)ccc3sc12	7	13	18	1	21	1	nt	nt	nt

High-throughput results (PubChem BioAssay)
